B1: NELF-E aptamer (parent)
chain: CCCAACGACUGCCGAGCGAGAUUACGCUUGAGCGCCCCACUGAGGAUGCCCACGGGCGAUUGGGGCACGG

The Kd is a measure of binding affinity in units of concentration.

The variants in the data set derive from B1. Put plainly: HiTS-RAP. The note with it: with NELF-E (Drosophila). The method in brief:
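Kd came from weighted Hill fits to the first binding curve, with intensities normalised to sequencing intensity and averaged per sequence, keeping only fits whose variance was below 1,000,000. That curve was imaged on an Illumina GAIIx flowcell, where sequenced aptamer DNA templates with a T7 promoter and ter site had been transcribed in situ by T7 RNA polymerase and halted by GST-Tus (30 minutes, 37°C). Before each image, clusters equilibrated for 30 minutes at room temperature with NELF-E-mOrange at 0.064 to 1000 nM in HEPES binding buffer.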
CCCAACGACGGCCCAGCGAGAUUACGCUUGAGCGCCCCACUGAGGAUGCCCACGGGCGAUUGGGGCACGG: the dissociation constant (Kd) came out at 6.25 nM. To CCCAACGACGGCCUAGCGAGAUUACGCUUGAGCGCCCCACUGAGGAUGCCCACGGGCGAUUGGGGCACGG belongs 5.99 nM.

In the case of CCCAACGACGGCCAAGCGAGAUUACGCUUGAGCGCCCCACUGAGGAUGCCCACGGGCGAUUGGGGCACGG, the Kd is 5.01 nM. Under CCCAACGACGGCCGAGCGAAAUUACGCUUGAGCGCCCCACUGAGGAUGCCCACGGGCGAUUGGGGCACGG stands 5.57 nM; under CCCAACGACGGCCGAGCGAUAUUACGCUUGAGCGCCCCACUGAGGAUGCCCACGGGCGAUUGGGGCACGG, 6.08 nM. To CCCAACGACGGCCGAGCGAGAUUACGCUUGAGCGCCCCACUGAGGAUGCCCAUGGGCGAUUGGGGCACGG belongs 3.77 nM; to CCCAACGACGGCCGAGCGAGAUUACGCUUGAGCGCCCCACUGAGGAUGCCCAGGGGCGAUUGGGGCACGG, 6.55 nM; to CCCAACGACGGCCGAGCGAGAUUACGCUUGAGCGCCCCACUGAGGAUGCCCACGGGCGAUUGGGGGACGG, 4.43 nM. To CCCAACGACGGCCGAGCGAGAUUACGCUUGAGCGCCCCACUGAGGAUGCCCACGGGCGAUUGGGGUACGG belongs 4.66 nM; to CCCAACGACGGCCGAGCGAGAUUACGCUUGAGCGCCCCACUGAGGAUGCCCACGGGCGAUUGGGGAACGG, 5.44 nM; to CCCAACGACGGCCGAGCGAGAUUACGCUUGAGCGCCCCACUAAGGAUGCCCACGGGCGAUUGGGGCACGG, 42.8 nM. In the case of CCCAACGACGGCCGAGCGAGAUUACGCUUGAGCGCCCCACUUAGGAUGCCCACGGGCGAUUGGGGCACGG, the Kd was determined as 23.2 nM.

For the variant CCCAACGACGGCCGAGCGAGAUUACGCUUGAACGCCCCACUGAGGAUGCCCACGGGCGAUUGGGGCACGG, the equilibrium dissociation constant (Kd) came out at 4.44 nM.

CCCAACGACGGCCGAGCGAGAUUACGCUUGACCGCCCCACUGAGGAUGCCCACGGGCGAUUGGGGCACGG: the Kd is 4.38 nM. Under CCCAACGACGGCCGAGCGAGAUUACGCUUGAUCGCCCCACUGAGGAUGCCCACGGGCGAUUGGGGCACGG stands 5.18 nM. To CCCAACGACGUCCGAGCGAGAUUACGCUUGAGCGCCCCACUGAGGAUGCCCACGGGCGAUUGGGGCACGG belongs 5.48 nM; to CCCAACGACGACCGAGCGAGAUUACGCUUGAGCGCCCCACUGAGGAUGCCCACGGGCGAUUGGGGCACGG, 6.15 nM. Under CCCAACGACGCCCGAGCGAGAUUACGCUUGAGCGCCCCACUGAGGAUGCCCACGGGCGAUUGGGGCACGG stands 5.59 nM.

As to CCCAACGACGGCCGAGCGAGAUUACGCUUGAGCACCCCACUGAGGAUGCCCACGGGCGAUUGGGGCACGG, the Kd is 6.95 nM. To CCCAACGACGGCCGAGCGAGAUUACGCUUGAGCUCCCCACUGAGGAUGCCCACGGGCGAUUGGGGCACGG belongs 5.54 nM; to CCCAACGACGGCCGAGCGAGAUUACGCUUGAGCCCCCCACUGAGGAUGCCCACGGGCGAUUGGGGCACGG, 13.2 nM.

CCCAACGACGGCCGAGCGAGAUUACGCUUUAGCGCCCCACUGAGGAUGCCCACGGGCGAUUGGGGCACGG: the Kd is 5.29 nM. Under CCCAACGACGGCCGAGCGAGAUUACGCUUAAGCGCCCCACUGAGGAUGCCCACGGGCGAUUGGGGCACGG stands 4.59 nM; under CCCAACGACGGCCGAGCGAGAUUACGCUUCAGCGCCCCACUGAGGAUGCCCACGGGCGAUUGGGGCACGG, 5.8 nM; under CCCAACGACGGCCGAGCGAGAUUACGCUUGAGCGCCCCACUGAAGAUGCCCACGGGCGAUUGGGGCACGG, 45.2 nM. With CCCAACGACGGCCGAGCGAGAUUACGCUUGAGCGCCCCACUGACGAUGCCCACGGGCGAUUGGGGCACGG, the Kd was 34.8 nM. Turning to CCCAACGACGGCCGAGCGAGAUUACGCUUGAGCGCCCCACUGAUGAUGCCCACGGGCGAUUGGGGCACGG, the dissociation constant (Kd) was 9.69 nM. To CCCAACGACGGCCGAGCGAGAUUACGCUUGAGCGCCCCACUGAGAAUGCCCACGGGCGAUUGGGGCACGG belongs 68.6 nM. To CCCAACGACGGCCGAGCAAGAUUACGCUUGAGCGCCCCACUGAGGAUGCCCACGGGCGAUUGGGGCACGG belongs 5.37 nM.

As to CCCAACGACGGCCGAGCUAGAUUACGCUUGAGCGCCCCACUGAGGAUGCCCACGGGCGAUUGGGGCACGG, the Kd worked out at 5.3 nM. To CCCAACGACGGCCGAGCGAGAUUACGCUUGAGCGCCCCACUGAGGAUGCCCACGGGAGAUUGGGGCACGG belongs 11.8 nM; to CCCAACGACGGCCGAGCGAGAUUACGCUUGAGCGCCCCACUGAGGAUGCCCACGGGGGAUUGGGGCACGG, 7.81 nM. For CCCAACGACGGCCGAGCGAGAUUACGCUUGAGCGCCCCACUGAGGAUGCCCACGGGUGAUUGGGGCACGG, the Kd was 5.61 nM.

Take CCCAACGACGGCCGAACGAGAUUACGCUUGAGCGCCCCACUGAGGAUGCCCACGGGCGAUUGGGGCACGG: the Kd came to 5.62 nM. Under CCCAACGACGGCCGAUCGAGAUUACGCUUGAGCGCCCCACUGAGGAUGCCCACGGGCGAUUGGGGCACGG stands 6.08 nM; under CCCAACGACGGCCGACCGAGAUUACGCUUGAGCGCCCCACUGAGGAUGCCCACGGGCGAUUGGGGCACGG, 6.96 nM; under CCCAACGACGGCCGAGCGAGAUUACUCUUGAGCGCCCCACUGAGGAUGCCCACGGGCGAUUGGGGCACGG, 5.07 nM. Consider CCCAACGACGGCCGAGCGAGAUUACCCUUGAGCGCCCCACUGAGGAUGCCCACGGGCGAUUGGGGCACGG, for which the Kd is 17.4 nM. To CCCAACGACGGCCGAGCGAGAUUACACUUGAGCGCCCCACUGAGGAUGCCCACGGGCGAUUGGGGCACGG belongs 4.15 nM.

(Values after the RNAGym collection of RNA variant scans (doi:10.1038/nmeth.2970).)
